# Experimental data pooled from the literature.
# Each line is one published result; the experiments were not run side by side.
# Organism: Plasmodium falciparum
# Observed: parasite growth
SMILES,technique,strain,concentration,time,notes,endpoint,result
COCC(=O)N1CCC[C@H](C(=O)NCc2nc(-c3ccc(OC)cc3)cs2)C1,SYBR Green,DD2,,72 h,blood stage,EC50,20 nM
Cn1cc2c3c1C(=O)C(NCCc1ccc(O)cc1)=CC3=NCC2,SYBR Green,DD2,,,blood stage,IC50,2380 nM
O=C(/C=C/c1cn(Cc2cn(-c3ccnc4cc(Cl)ccc34)nn2)c2ccccc12)c1ccccc1Br,SYBR Green,3D7,10 µM,,blood stage,inhibition,47.4%
COC1=CC2=[N+](C)CCc3c[nH]c(c32)C1=O,SYBR Green,W2,,,blood stage,IC50,1520 nM
O=C(/C=C/c1cn(Cc2cn(-c3ccnc4cc(Cl)ccc34)nn2)c2ccccc12)c1ccccc1,SYBR Green,3D7,5 µM,,blood stage,inhibition,-3.08%
O=C1c2[nH]cc3c2C(=NCC3)c2c(-c3ccc(O)cc3)c[nH]c21,SYBR Green,DD2,,,blood stage,IC50,4770 nM
COCC(=O)N1CCCC(C(=O)NCc2nc(-c3ccccc3)cs2)C1 (racemic),SYBR Green,DD2,,72 h,blood stage,EC50,140 to 190 nM
CCOC(=O)C1=C(C)NC2=C(C(=O)CC(c3ccc(Cl)c(OC)c3)C2)C1c1ccccc1Cl (stereo not shown),SYBR Green,3D7,,,blood stage,EC50,~20 nM
CCOCC(=O)N1CCC[C@H](C(=O)NCc2nc(-c3ccccc3)cs2)C1,SYBR Green,DD2,,72 h,blood stage,EC50,24 nM
Cc1cc(Nc2ccc(S(F)(F)(F)(F)F)cc2)n2nc(C(C)(F)F)nc2n1,,3D7,,,blood stage,EC50,8.4 nM
COc1ccccc1C(=O)/C=C/c1cn(Cc2cn(-c3ccnc4cc(Cl)ccc34)nn2)c2ccccc12,SYBR Green,,,,"drug-resistant strain, blood stage",IC50,3500 nM
O=C1C(NCCc2c[nH]c3ccccc23)=CC2=NCCc3c[nH]c1c32,SYBR Green,W2,,,blood stage,IC50,716 nM
O=C1C(O)=C([C@H]2CC[C@H](c3ccc(Cl)cc3)CC2)C(=O)c2ccccc21,SYBR Green,,,72 h,,EC50,0.86 nM
O=C(/C=C/c1cn(Cc2cn(-c3ccnc4cc(Cl)ccc34)nn2)c2ccccc12)c1ccc(Br)cc1,SYBR Green,3D7,5 µM,,blood stage,inhibition,12.9%
Cc1cc(Nc2ccc(S(F)(F)(F)(F)F)cc2)n2nc(C(C)(F)F)nc2n1,SYBR Green,,,72 h,,EC50,5.7 nM
COC(CNC1=CC2=NCCc3c[nH]c(c32)C1=O)c1c[nH]c2ccccc12 (stereo not shown),SYBR Green,DD2,,,blood stage,IC50,654 nM
O=C(/C=C/c1cn(Cc2cn(-c3ccnc4cc(Cl)ccc34)nn2)c2ccccc12)c1ccccc1[N+](=O)[O-],SYBR Green,3D7,10 µM,,blood stage,inhibition,26.1%
NC1=CC2=NCCc3c[nH]c(c32)C1=O,SYBR Green,W2,,,blood stage,IC50,294 nM
O=C(/C=C/c1cn(Cc2cn(-c3ccnc4cc(Cl)ccc34)nn2)c2ccccc12)c1cccc([N+](=O)[O-])c1,SYBR Green,3D7,5 µM,,blood stage,inhibition,4.82%
